Source: publication PMC10832541 (Microbial Biotechnology, 2024)
In brackets after ≈: the same amount, converted by molar mass. Entries after “also recorded” stand apart in the source; their conditions may differ. One block for each molecule: values may come before it.

Experiments:
Enterococcus faecalis = assay: In vitro antibacterial activity; type: cell-based; settings: Enterococcus faecalis strains; CLSI guidelines; range over strains
Enterococcus faecium = assay: In vitro antibacterial activity; type: cell-based; settings: Enterococcus faecium strains; CLSI guidelines; range over strains
[1] = in water, compared with NOS‐R at pH 6.0; ref Zhao et al., 2023; cited from earlier work
[2] = Aqueous solubility at pH 5.0 to 7.0; type: physicochemical; settings: pH 6, water
Method in brief: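 Test compound quantified by HPLC against a standard curve (31.25–1000 ng/mL), with linear regression of peak area against concentration. Aqueous solubility was determined in solutions of pH 5.0 to 7.0, following a previously described method.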

MRSE = assay: In vitro antibacterial activity; type: cell-based, methicillin‐resistant Staphylococcus epidermidis; settings: MRSE strains; CLSI guidelines; range over strains
MRSA = assay: In vitro antibacterial activity; type: cell-based, methicillin‐resistant Staphylococcus aureus; settings: MRSA strains; CLSI guidelines; range over strains
[3] = tested on: MRSA, MRSE, Enterococcus faecalis and Enterococcus faecium; assay: In vitro antibacterial activity, MIC range over all tested pathogens; type: cell-based; settings: E. faecalis and E. faecium strains
MRSA infection = assay: In vivo protection of mice infected with MRSA; settings: data not shown
SrGT822 = assay: Substrate spectrum of SrGT822; type: biochemical, Streptomyces sp. 147326; settings: dTDP‐L‐rhamnose as donor; LC-MS analysis; products not purified
Method in brief: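 SrGT822 from Streptomyces sp. 147326 carried a C-terminal His-tag in pET22b(+). It was expressed in E. coli BL21(DE3) with 0.5 mM IPTG at 20°C for 12 h and purified by nickel affinity. Seventeen compounds from various classes were tested as acceptors, with dTDP-L-rhamnose as donor, under the optimized reaction parameters.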

- MIC (Enterococcus faecalis): 0.0078 to 0.0156 µg/mL
- MIC (Enterococcus faecium): 0.0078 to 0.0156 µg/mL
Molecule: C=C(NC(=O)c1csc(-c2nc3c(cc2O)-c2nc(cs2)C(=O)NC(C(C)O)C(=O)N/C(=C\C)c2nc(cs2)C(=O)NC2CC(O)C(=O)OCc4cccc5[nH]c(c(C)c45)C(=O)SCC(NC(=O)c4csc2n4)c2nc-3cs2)n1)C(N)=O (stereo not shown) [NOS, Nosiheptide]
- aqueous solubility [1]: 0.0283 µg/mL (≈ 0.0232 µM)

Molecule: C=C(NC(=O)c1csc(-c2nc3c(cc2O[C@@H]2O[C@@H](C)[C@H](O)[C@@H](O)[C@H]2O)-c2nc(cs2)C(=O)NC(C(C)O)C(=O)N/C(=C\C)c2nc(cs2)C(=O)NC2CC(O)C(=O)OCc4cccc5[nH]c(c(C)c45)C(=O)SCC(NC(=O)c4csc2n4)c2nc-3cs2)n1)C(N)=O (stereo partly shown) [NOS‐R]
- solubility [2]: 0.526 µg/mL (≈ 0.384 µM)
- MIC (MRSE): 0.03125 to 0.0625 µg/mL
- MIC (MRSA): 0.03125 to 0.0625 µg/mL
- MIC (Enterococcus faecalis): 0.0078 to 0.0156 µg/mL
- MIC (Enterococcus faecium): 0.0078 to 0.0156 µg/mL
- MIC values against all the tested pathogens [3]: 0.0078 to 0.0625 µg/mL
- in vivo protection against MRSA infection (MRSA infection): new protective effect against MRSA infection in mice; also recorded: potential in vivo protection

Molecule: CN[C@H](CC(C)C)C(=O)N[C@H]1C(=O)N[C@@H](CC(N)=O)C(=O)N[C@H]2C(=O)N[C@H]3C(=O)N[C@H](C(=O)N[C@H](C(=O)O)c4cc(O)cc(O)c4-c4cc3ccc4O)[C@H](O)c3ccc(c(Cl)c3)Oc3cc2cc(c3O[C@@H]2O[C@H](CO)[C@@H](O)[C@H](O)[C@H]2O[C@H]2C[C@](C)(N)[C@H](O)[C@H](C)O2)Oc2ccc(cc2Cl)[C@H]1O [Vancomycin]
- MIC (MRSE): 0.125 to 1 µg/mL
- MIC (MRSA): 0.25 to 2 µg/mL
- MIC (Enterococcus faecalis): 1 to 2 µg/mL
- MIC (Enterococcus faecium): 1 to 2 µg/mL
- MIC values against all the tested pathogens [3]: 0.125 to 2 µg/mL

Molecule: nocathiacin I [compound 17]
- conversion rate (monorhamnosylation as a substrate of SrGT822) (SrGT822): below 60%
